The structures appear in SMILES notation. “And” between values parts separate entries of the source, which are not always exact repeats. Identical values can stand only once.

The subject of assay [1] is Mus musculus. Nature of the assay: In vivo antitumor activity against p-388 lymphocytic leukemia in mice at 3.12 mg/kg. It counts as functional. Summed up: (§1)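 Murine P388 lymphocytic leukemia model tested by the National Cancer Institute. Compound given once daily for 9 days; activity expressed as T/C.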
Assay [2] concerns Mus musculus. Nature of the assay: In vivo antitumor activity against p-388 lymphocytic leukemia in mice at 1.5 mg/kg. It counts as functional. A digest of the protocol: as §1
Assay [3] has as its system Mus musculus. Nature of the assay: In vivo antitumor activity against p-388 lymphocytic leukemia in mice at 12.5 mg/kg. It is filed as functional. Summed up:
as §1

The test system of assay [4] is Mus musculus. Nature of the assay: In vivo antitumor activity against p-388 lymphocytic leukemia in mice at 6.25 mg/kg. It counts as functional. Summed up: as §1
The subject of assay [5] is Mus musculus. Nature of the assay: In vivo antitumor activity against p-388 lymphocytic leukemia in mice at 1.50 mg/kg. It counts as functional. The following applies: dose 1.5 mg/kg. A digest of the protocol: as §1
The subject of assay [6] is Schistosoma mansoni. Nature of the assay: Incorporation of 1.1 M *10e6 [3H]uridine in hycanthone(HC) resistant Schistosoma mansoni. It counts as functional. Summed up: (§2)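 Adult HC-resistant S. mansoni were treated in vitro, and [3H]uridine incorporation by the worms was measured. Values are % of control. Concentrations are given in M × 10^6.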
Assay [7] relates to Schistosoma mansoni. Nature of the assay: Incorporation of 1.1 M *10e6 [3H]uridine in hycanthone(HC) sensitive Schistosoma mansoni. It is filed as functional.
In assay [8] the test system is Schistosoma mansoni. Nature of the assay: Incorporation of 5.5 M*10e6 [3H]uridine in hycanthone(HC) resistant Schistosoma mansoni. It counts as functional. A digest of the protocol: as §2
In assay [9] the test system is Schistosoma mansoni. Nature of the assay: Incorporation of 5.5 M*10e6 [3H]uridine in hycanthone(HC) sensitive Schistosoma mansoni. It counts as functional.
For assay [10], the system named is Schistosoma mansoni. Nature of the assay: Day 50% survival of worms in culture of HC sensitive Schistosoma mansoni. It counts as functional.
In assay [11] the test system is Nucleic Acid. Nature of the assay: Binding of 1x 10e-5 M [3H]HC to HeLa DNA. It is filed as nucleic-acid assay. The following applies: Homo sapiens. Summed up:
(§3)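 HeLa cells exposed 1 h to [3H]-labelled drug, washed three times with saline, then held 30 min at 37 °C in drug-free medium. After a 2 h digestion at 37 °C, crude DNA was ethanol-precipitated, purified on a CsCl density gradient, dialyzed and reprecipitated. DNA was quantified by A260. An aliquot was treated with DNase, and DNase-sensitive radioactivity was expressed as drug molecules per base pair.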

In assay [12] the test system is Nucleic Acid. Nature of the assay: Binding of 5x 10e-4 M [3H]HC to HeLa DNA. The following applies: Homo sapiens. It counts as nucleic-acid assay. A digest of the protocol: as §3
For assay [13], the system named is Nucleic Acid. Nature of the assay: In vitro binding of [3H]HC to calf thymus DNA after precipitation with alcohol and TCA was measured after 2 day. It is filed as nucleic-acid assay. The following applies: Bos taurus. Summed up:
(§4)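 0.02 µCi of 3H-labelled drug was added to 50 µg calf thymus DNA in 20 µL of 0.1 M citrate-phosphate buffer, pH 7. Incubated 1.5 h at 37 °C in the dark, diluted to 0.1 mL saline and dialyzed against saline at 4 °C for up to 4 days. Duplicate 10 µL samples taken from inside the bags at intervals were counted directly, or after TCA precipitation.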

Assay [14] relates to Nucleic Acid. Nature of the assay: In vitro binding of [3H]-HC to calf thymus DNA after precipitation with alcohol and TCA was measured after 3 days. It is filed as nucleic-acid assay. The following applies: Bos taurus. A digest of the protocol:
as §4

The subject of assay [15] is Nucleic Acid. Nature of the assay: In vitro binding of [3H]HC to calf thymus DNA after precipitation with alcohol and TCA was measured after 4 day. The following applies: Bos taurus. It is filed as nucleic-acid assay. A digest of the protocol:
as §4

Assay [16] concerns Nucleic Acid. Nature of the assay: In vitro binding of [3H]HC to calf thymus DNA was measured after 1 day. It is filed as nucleic-acid assay. The following applies: Bos taurus. A digest of the protocol:
as §4

The test system of assay [17] is Nucleic Acid. Nature of the assay: In vitro binding of [3H]HC to calf thymus DNA was measured after 2 days. It counts as nucleic-acid assay. The following applies: Bos taurus. Summed up: as §4
Assay [18] concerns Nucleic Acid. Nature of the assay: In vitro binding of [3H]HC to calf thymus DNA was measured after 2 hours. It counts as nucleic-acid assay. The following applies: Bos taurus. Summed up:
as §4

For assay [19], the system named is Nucleic Acid. Nature of the assay: Binding of 1x 10e-4 M [3H]HC to HeLa DNA. It is filed as nucleic-acid assay. The following applies: Homo sapiens. A digest of the protocol:
as §3

For assay [20], the system named is Nucleic Acid. Nature of the assay: In vitro binding of [3H]HC to calf thymus DNA was measured after 3 days. The following applies: Bos taurus. It is filed as nucleic-acid assay. Summed up:
as §4

The test system of assay [21] is Nucleic Acid. Nature of the assay: In vitro binding of [3H]HC to calf thymus DNA was measured after 4 day. The following applies: Bos taurus. It is filed as nucleic-acid assay. Summed up: as §4
For assay [22], the system named is Nucleic Acid. Nature of the assay: In vitro binding of [3H]HC to calf thymus DNA. It is filed as nucleic-acid assay. The following applies: Bos taurus. A digest of the protocol:
as §4

Assay [23] has as its system Nucleic Acid. Nature of the assay: In vitro binding of [3H]HC to calf thymus DNA after precipitation with alcohol and TCA was measured. It is filed as nucleic-acid assay. The following applies: Bos taurus. Summed up:
as §4

Assay [24] relates to Nucleic Acid. Nature of the assay: In vitro binding of [3H]HC to calf thymus DNA after precipitation with alcohol and TCA was measured after 1 day. The following applies: Bos taurus. It is filed as nucleic-acid assay. A digest of the protocol:
as §4

Assay [25] relates to Nucleic Acid. Nature of the assay: In vitro binding of [3H]HC to calf thymus DNA after precipitation with alcohol and TCA was measured after 2 hours. It counts as nucleic-acid assay. The following applies: Bos taurus. A digest of the protocol: as §4
For assay [26], the system named is HeLa. Nature of the assay: Incorporation of 2*10e-5 M [3H]-uridine in HeLa cells in absence of HC measured as as TCA precipitable radioactivity compared with non treated controls. It counts as functional, cell-based. The following applies: Homo sapiens. A digest of the protocol:
(§5)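 HeLa cells (10^6 per duplicate tube) were exposed to drug for 1 h, washed three times with medium, then held 2 h in drug-free medium. [3H]uridine was added for 1 h. Cells were precipitated with 10% TCA, and precipitates were filter-collected and counted. Values are % TCA-precipitable radioactivity versus untreated controls.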

Assay [27] deals with HeLa. Nature of the assay: Incorporation of 2*10e-5 M [3H]uridine in HeLa cells in presence of HC measured as as TCA precipitable radioactivity compared with non treated controls. It counts as functional, cell-based. The following applies: Homo sapiens. Summed up:
(§6)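 HeLa cells (10^6 per duplicate tube) were incubated 1 h with drug. [3H]uridine was then added and incubation continued 1 h with drug present. Cells were washed with cold saline and precipitated with 10% TCA. Precipitates were collected on glass filters, TCA-washed and counted. Values are % TCA-precipitable radioactivity versus untreated controls.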

Assay [28] has as its system HeLa. Nature of the assay: Incorporation of 10e-5 M [3H]uridine in HeLa cells in absence of HC measured as as TCA precipitable radioactivity compared with non treated controls. It counts as functional, cell-based. The following applies: Homo sapiens. A digest of the protocol: as §5
The test system of assay [29] is HeLa. Nature of the assay: Incorporation of 10e-5 M [3H]uridine in HeLa cells in presence of HC measured as as TCA precipitable radioactivity compared with non treated controls. It counts as functional, cell-based. The following applies: Homo sapiens. Summed up:
as §6

For assay [30], the system named is Mus musculus. Nature of the assay: In vivo antitumor activity against p-388 lymphocytic leukemia in mice at 60 mg/kg. It counts as functional. Summed up: as §1
Assay [31] has as its system Schistosoma mansoni. Nature of the assay: Incorporation of 0.7 M *10e6 [3H]uridine in hycanthone(HC) sensitive Schistosoma mansoni. It is filed as functional.
For assay [32], the system named is Schistosoma mansoni. Nature of the assay: Incorporation of 1.4 M*10e6 [3H]uridine in hycanthone(HC) resistant Schistosoma mansoni. It is filed as functional. A digest of the protocol: as §2
In assay [33] the test system is Schistosoma mansoni. Nature of the assay: Incorporation of 1.4 M*10e6 [3H]uridine in hycanthone(HC) sensitive Schistosoma mansoni. It is filed as functional.
Assay [34] relates to Schistosoma mansoni. Nature of the assay: Day 50% survival of worms in culture of HC resistant Schistosoma mansoni. It counts as functional. A digest of the protocol:
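Adult HC-resistant S. mansoni were exposed in vitro and kept in culture. The value is the day by which 50% of worms were dead. Cultures were ended at different times in different experiments. Concentrations are given in M × 10^6.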

A short description of assay [35]: Total radioactivity of [3H]HC was evaluated after 2 hours. It is filed as functional. A digest of the protocol: (§7)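 3H-labelled drug (0.02 µCi) was mixed with 50 µg calf thymus DNA in 0.1 M citrate-phosphate buffer, pH 7, and incubated in the dark for 1.5 h at 37 °C. The mix was diluted in saline and dialysed against saline at 4 °C. Duplicate samples drawn from inside the bags at intervals up to 4 days were counted directly.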

Assay [36] is described as follows: Total radioactivity of [3H]HC was evaluated after 2 hr. It is filed as functional. Summed up: as §7
Assay [37] in a line: (§8) Total radioactivity of [3H]HC was evaluated after 3 days. It counts as functional. Summed up: as §7
Assay [38] can be described thus: as §8. It counts as functional. A digest of the protocol: as §7
This is another data set of the same source.

Assay [39] relates to HeLa. Nature of the assay: Incorporation of [3H]uridine in HeLa cells after 2x10e-5 M HC measured as as TCA precipitable radioactivity compared with non treated controls. The following applies: Homo sapiens.

As to `CNC(=O)OCc1ccc(NCCN(C)C)c2c(=O)c3cc(O)ccc3sc12`, the T/C in the assay with Mus musculus [1] came out at 130; with Mus musculus [2], 134; in the assay with Mus musculus [3] it was 112; in the assay with Mus musculus [4] it was 127.

Regarding `CCCNC(=O)OCc1ccc(NCCN(CC)CC)c2c(=O)c3ccccc3sc12`, the T/C worked out at 117% in the assay on Mus musculus [1], 99% in the assay with Mus musculus [5] and 134% with Mus musculus [4]. Also, the Control in the assay on Schistosoma mansoni [6] was found to be 100%; in the assay with Schistosoma mansoni [7], 40%; with Schistosoma mansoni [8], 56%; in the assay on Schistosoma mansoni [9], 22%. The Effect in the assay on Schistosoma mansoni [10] was >12 days and 10 days.

For the compound `CCN(CC)CCNc1ccc(CO)c2sc3ccccc3c(=O)c12` [HYCANTHONE], the Drug mol/base pair in the assay with Nucleic Acid [11] was less than 4e-08; with Nucleic Acid [12], 7e-07; in the assay on Nucleic Acid [19], less than 4e-08. The Radioactivity in the assay on Nucleic Acid [13] was 275 c.p.m; in the assay on Nucleic Acid [14], 265 c.p.m; in the assay with Nucleic Acid [15], 200 c.p.m; in the assay with Nucleic Acid [16], 3460 c.p.m; in the assay with Nucleic Acid [17], 2300 c.p.m; with Nucleic Acid [18] it was 50000 c.p.m. The Radioactivity in the assay with Nucleic Acid [20] was 1600 c.p.m; with Nucleic Acid [21], 1100 c.p.m; with Nucleic Acid [22], 235000 c.p.m; with Nucleic Acid [23], 350 c.p.m; in the assay on Nucleic Acid [24], 330 c.p.m; with Nucleic Acid [25] it was 430 c.p.m. Also, the Radioactivity with HeLa [26] stood at 68%; in the assay with HeLa [27], 37%; in the assay on HeLa [28] it was 88%; with HeLa [29] it was 32%; in assay [35], 20500 c.p.m; in [36], 100 c.p.m. In addition, the results for the Radioactivity (in assay [37]; in [38]; in the assay on HeLa [39]) were 700 c.p.m, 62 c.p.m and 68%, respectively. Besides, the T/C with Mus musculus [30] was found to be 165. Further, the Control in the assay with Schistosoma mansoni [31] is given as 20%; with Schistosoma mansoni [32], 98%; in the assay on Schistosoma mansoni [33], 30%. The Effect was more than 12 days in the assay on Schistosoma mansoni [34] and 7 days with Schistosoma mansoni [10].

The values are drawn from ChEMBL document CHEMBL1124248, “Preparation and antischistosomal and antitumor activity of hycanthone and some of its congeners. Evidence for the mode of action of hycanthone” (1988).
